# Data from ChEMBL document CHEMBL4011648, “Adamantyl Antiestrogens with Novel Side Chains Reveal a Spectrum of Activities in Suppressing Estrogen Receptor Mediated Activities in Breast Cancer Cells” (J Med Chem, 2017).
# Calls of active or inactive are those of the source. The calls are words filed in the database; no cut-off is given here.
# Key:
# [1] = target: T1, Estrogen receptor (Homo sapiens) (UniProt P03372); assay: Downregulation of ER-alpha levels in ER-positive human MCF-7 cells at 3 uM after 24 hrs by in-cell Western assay
# T1 sequence (whole entry): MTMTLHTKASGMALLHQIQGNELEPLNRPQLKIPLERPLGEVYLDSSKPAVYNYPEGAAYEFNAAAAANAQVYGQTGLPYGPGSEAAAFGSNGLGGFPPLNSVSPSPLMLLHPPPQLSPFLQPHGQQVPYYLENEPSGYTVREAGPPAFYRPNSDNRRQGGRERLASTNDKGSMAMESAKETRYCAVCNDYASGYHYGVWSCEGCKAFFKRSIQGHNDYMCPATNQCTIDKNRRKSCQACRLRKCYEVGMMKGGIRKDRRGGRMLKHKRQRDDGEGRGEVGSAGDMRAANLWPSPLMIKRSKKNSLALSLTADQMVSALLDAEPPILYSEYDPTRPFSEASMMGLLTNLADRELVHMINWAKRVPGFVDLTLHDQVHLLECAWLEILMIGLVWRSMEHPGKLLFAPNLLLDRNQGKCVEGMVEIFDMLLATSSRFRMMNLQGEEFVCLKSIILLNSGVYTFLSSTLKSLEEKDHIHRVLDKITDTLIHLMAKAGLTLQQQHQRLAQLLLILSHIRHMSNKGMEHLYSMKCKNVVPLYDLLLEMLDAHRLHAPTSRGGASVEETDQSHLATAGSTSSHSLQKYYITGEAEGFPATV
# [2] = target: T1, Estrogen receptor (Homo sapiens); assay: Displacement of [3H]estradiol from full-length human ERalpha receptor by scintillation counting relative to estradiol
# MDA-MB-231 = assay: Antiproliferative activity against ERalpha-negative human MDA-MB-231 cells at 3 uM after 6 days by WST-1 assay; format: functional, cell-based
# Outline: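 ERα-negative MDA-MB-231 breast cancer cells screened for proliferation with compound at 3 μM; WST-1 read-out at 450 nm after 6 days, relative to vehicle.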
# Estrogen receptor [3] = target: T2, Estrogen receptor (Homo sapiens, UniProt P03372); assay: Displacement of [3H]estradiol from full-length human ERalpha receptor by scintillation counting
# T2 sequence (P03372 whole entry): T1 sequence (whole entry)
# MCF7 [4] = assay: Antiproliferative activity against ER-positive human MCF7 cells at 3 uM after 6 days by WST-1 assay; format: functional
# Outline: (§1)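 MCF-7 cells (ATCC), 6-day compound exposure; viability by WST-1 absorbance at 450 nm, expressed relative to vehicle-treated controls. Run in triplicate; 3 μM single-concentration screen values are averages of two to three independent experiments. Dose-response curves give IC50.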
# [5] = target: T1, Estrogen receptor (Homo sapiens); assay: Downregulation of human ERalpha in human MCF-7 cells at 3 x 10^-6 M after 24 hrs by Western blot method; format: cell-based
# Outline: (§2)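 MCF-7 cells treated 24 h at 3 × 10−10, 3 × 10−8 or 3 × 10−6 M; whole-cell extracts with protease/phosphatase inhibitors, 10% SDS-PAGE, nitrocellulose, probed with anti-ERα F10 and β-actin; ERα given as percent of vehicle.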
# Estrogen receptor [6] = target: T2, Estrogen receptor; assay: Downregulation of ERalpha in human MCF-7 cells assessed as reduction of estradiol-induced PgR mRNA levels after 24 hrs by RT-PCR method; format: cell-based
# Outline: (§3)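 MCF-7 cells in full medium (5% FBS) with 3 × 10−10 M E2, treated 24 h across a concentration range; TRIzol RNA, reverse transcription, SYBR green qPCR for GREB1, PgR or pS2 normalized to 36B4, fold change versus vehicle; mean ± SD of at least two independent experiments in triplicate.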
# [7] = target: T1, Estrogen receptor (Homo sapiens); assay: Downregulation of human ERalpha in human MCF-7 cells at 3 x 10^-10 M after 24 hrs by Western blot method; format: cell-based
# Outline: as §2
# Estrogen receptor [8] = target: T2, Estrogen receptor; assay: Downregulation of human ERalpha in human MCF-7 cells after 24 hrs by in-cell Western immunoassay method; format: cell-based
# Outline: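 MCF-7 cells at 3000 cells/well treated 24 h (3 μM screen or dose-response); formaldehyde-fixed, Triton-permeabilized, stained with rabbit HC-20 anti-ERα overnight at 4 °C, IR secondary plus Cell Tag 700 normalization; in-cell Western imaging, ERα relative to vehicle, average of at least three independent experiments.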
# [9] = target: T1, Estrogen receptor (Homo sapiens); assay: Downregulation of human ERalpha in human MCF-7 cells at 3 x 10^-8 M after 24 hrs by Western blot method; format: cell-based
# Outline: as §2
# Estrogen receptor [10] = target: T2, Estrogen receptor; assay: Downregulation of ERalpha in human MCF-7 cells assessed as reduction of estradiol-induced pS2 mRNA levels after 24 hrs by RT-PCR method; format: cell-based
# Outline: as §3
# MCF7 [11] = assay: Antiproliferative activity against ER-positive human MCF7 cells after 6 days by WST-1 assay; format: functional, cell-based; details: MCF7, 144 h
# Outline: as §1
# Estrogen receptor [12] = target: T2, Estrogen receptor; assay: Downregulation of ERalpha in human MCF-7 cells assessed as reduction of estradiol-induced GREB1 mRNA levels after 24 hrs by RT-PCR method; format: cell-based
# Outline: as §3
SMILES,Activity [1],RBA [2],Ki (Estrogen receptor [3]),Activity (MDA-MB-231),Activity (MCF7 [4]),further results
CCCCNC(=O)/C=C/c1ccc(C(=C2C3CC4CC(C3)CC2C4)c2ccc(O)cc2)cc1,Active,28%,–,inactive,Active,–
O=C(/C=C/c1ccc(C(=C2C3CC4CC(C3)CC2C4)c2ccc(O)cc2)cc1)NCCCCO,–,56%,0.36 nM,inactive,Active,–
CCCNS(=O)(=O)/C=C/c1ccc(C(=C2C3CC4CC(C3)CC2C4)c2ccc(O)cc2)cc1,Active,52%,0.38 nM,inactive,Active,–
O=C(/C=C/c1ccc(C(=C2C3CC4CC(C3)CC2C4)c2ccc(O)cc2)cc1)N(CCO)CCO,–,115%,0.13 nM,inactive,–,–
O=C(/C=C/c1ccc(C(=C2C3CC4CC(C3)CC2C4)c2ccc(O)cc2)cc1)NCCCCCO,–,31%,0.65 nM,inactive,Active,–
O=C(/C=C/c1ccc(C(=C2C3CC4CC(C3)CC2C4)c2ccc(O)cc2)cc1)NCCO,Active,109%,0.18 nM,inactive,24%,IC50 (Estrogen receptor [8]): 5.6 nM; IC50 (MCF7 [11]): 2.4 nM
NCCCCNC(=O)/C=C/c1ccc(C(=C2C3CC4CC(C3)CC2C4)c2ccc(O)cc2)cc1,Active,–,–,inactive,–,–
N#C/C=C/c1ccc(C(=C2C3CC4CC(C3)CC2C4)c2ccc(O)cc2)cc1,Active,14%,1.4 nM,inactive,inactive,–
O=C(/C=C/c1ccc(C(=C2C3CC4CC(C3)CC2C4)c2ccc(O)cc2)cc1)NCCCO,–,47%,–,inactive,30%,Activity [5]: Active; IC50 (Estrogen receptor [6]): 50 nM; Activity [7]: Active; IC50 (Estrogen receptor [8]): 0.53 nM; Activity [9]: Active; IC50 (Estrogen receptor [10]): 50 nM; IC50 (MCF7 [11]): 1.9 nM; IC50 (Estrogen receptor [12]): 50 nM
O=C(/C=C/c1ccc(C(=C2C3CC4CC(C3)CC2C4)c2ccc(O)cc2)cc1)NCC(F)(F)F,inactive,15%,1.33 nM,inactive,–,–
CN(C)CCNC(=O)/C=C/c1ccc(C(=C2C3CC4CC(C3)CC2C4)c2ccc(O)cc2)cc1,–,57%,0.35 nM,inactive,–,–
NCCNC(=O)/C=C/c1ccc(C(=C2C3CC4CC(C3)CC2C4)c2ccc(O)cc2)cc1,Active,35%,0.57 nM,inactive,Active,–
CCCCCC(=O)/C=C/c1ccc(C(=C2C3CC4CC(C3)CC2C4)c2ccc(O)cc2)cc1,–,12%,1.7 nM,inactive,–,–
CCCCCNC(=O)/C=C/c1ccc(C(=C2C3CC4CC(C3)CC2C4)c2ccc(O)cc2)cc1,–,27%,0.74 nM,inactive,Active,–
CN(CCO)C(=O)/C=C/c1ccc(C(=C2C3CC4CC(C3)CC2C4)c2ccc(O)cc2)cc1,–,–,–,inactive,–,–
CCC(=C(c1ccc(O)cc1)c1ccc(/C=C/C(=O)O)cc1)c1ccccc1,–,–,–,inactive,–,–
CCCCN(C)C(=O)/C=C/c1ccc(C(=C2C3CC4CC(C3)CC2C4)c2ccc(O)cc2)cc1,inactive,28%,–,inactive,inactive,–
CC(C)CCCCCOC(=O)/C=C/c1ccc(C(=C2C3CC4CC(C3)CC2C4)c2ccc(O)cc2)cc1,Active,2.8%,7.1 nM,inactive,–,–
NCCCNC(=O)/C=C/c1ccc(C(=C2C3CC4CC(C3)CC2C4)c2ccc(O)cc2)cc1,Active,54%,–,inactive,Active,–

# Further lines, with some results ahead:
Activity [1],RBA [2],Ki (Estrogen receptor [3]),SMILES,Activity (MDA-MB-231),Activity (MCF7 [4]),further results
inactive,71%,0.27 nM,NC(=O)/C=C/c1ccc(C(=C2C3CC4CC(C3)CC2C4)c2ccc(O)cc2)cc1,inactive,–,–
Active,51%,0.4 nM,O=C(O)/C=C/c1ccc(C(=C2C3CC4CC(C3)CC2C4)c2ccc(O)cc2)cc1,inactive,Active,Activity [5]: Active; IC50 (Estrogen receptor [6]): 500 nM; Activity [7]: Active; IC50 (Estrogen receptor [8]): 17 nM; Activity [9]: Active; IC50 (Estrogen receptor [10]): 500 nM; IC50 (MCF7 [11]): 31 nM; IC50 (Estrogen receptor [12]): 500 nM
inactive,46%,–,COC(=O)/C=C/c1ccc(C(=C2C3CC4CC(C3)CC2C4)c2ccc(O)cc2)cc1,inactive,–,–
–,18%,1.1 nM,CCCNC(=O)/C=C/c1ccc(C(=C2C3CC4CC(C3)CC2C4)c2ccc(O)cc2)cc1,inactive,Active,–
inactive,28%,–,O=C(/C=C/c1ccc(C(=C2C3CC4CC(C3)CC2C4)c2ccc(O)cc2)cc1)OCCCO,inactive,–,–
Active,44%,0.45 nM,O=C(/C=C/c1ccc(C(=C2C3CC4CC(C3)CC2C4)c2ccc(O)cc2)cc1)OCCCCO,inactive,–,–
inactive,54%,–,O=C(/C=C/c1ccc(C(=C2C3CC4CC(C3)CC2C4)c2ccc(O)cc2)cc1)OCCO,inactive,–,–
inactive,13%,3.3 nM,CCOC(=O)/C=C/c1ccc(C(=C2C3CC4CC(C3)CC2C4)c2ccc(O)cc2)cc1,inactive,–,–
Active,11%,1.8 nM,CCCCOC(=O)/C=C/c1ccc(C(=C2C3CC4CC(C3)CC2C4)c2ccc(O)cc2)cc1,inactive,40%,–
